According to ChEMBL document CHEMBL1141963, “Ketene aminal-based lactam derivatives as a novel class of orally active FXa inhibitors” (Bioorg Med Chem Lett, 2005):

What was measured:
Coagulation factor X [1] = molecular target: T1, Coagulation factor X (Homo sapiens, UniProt P00742); test: Inhibitory activity against human FXa
Target sequence in this assay (P00742 41-179 limits assumed): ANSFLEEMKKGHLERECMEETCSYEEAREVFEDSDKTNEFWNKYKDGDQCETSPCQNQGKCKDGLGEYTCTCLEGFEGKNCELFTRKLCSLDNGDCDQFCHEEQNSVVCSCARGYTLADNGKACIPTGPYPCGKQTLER
Target sequence in this assay (P00742 235-488 limits assumed): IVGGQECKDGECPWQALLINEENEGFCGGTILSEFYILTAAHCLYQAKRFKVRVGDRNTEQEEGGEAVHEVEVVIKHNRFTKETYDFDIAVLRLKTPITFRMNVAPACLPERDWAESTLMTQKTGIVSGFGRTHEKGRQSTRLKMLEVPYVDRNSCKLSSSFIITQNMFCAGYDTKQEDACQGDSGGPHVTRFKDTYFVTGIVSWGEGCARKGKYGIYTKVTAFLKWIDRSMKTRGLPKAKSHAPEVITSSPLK

Coagulation factor X [2] = molecular target: T1, Coagulation factor X; test: Anticoagulant potency in human plasma as measured by prothrombin time
Target sequence in this assay (P00742 whole entry, looked up): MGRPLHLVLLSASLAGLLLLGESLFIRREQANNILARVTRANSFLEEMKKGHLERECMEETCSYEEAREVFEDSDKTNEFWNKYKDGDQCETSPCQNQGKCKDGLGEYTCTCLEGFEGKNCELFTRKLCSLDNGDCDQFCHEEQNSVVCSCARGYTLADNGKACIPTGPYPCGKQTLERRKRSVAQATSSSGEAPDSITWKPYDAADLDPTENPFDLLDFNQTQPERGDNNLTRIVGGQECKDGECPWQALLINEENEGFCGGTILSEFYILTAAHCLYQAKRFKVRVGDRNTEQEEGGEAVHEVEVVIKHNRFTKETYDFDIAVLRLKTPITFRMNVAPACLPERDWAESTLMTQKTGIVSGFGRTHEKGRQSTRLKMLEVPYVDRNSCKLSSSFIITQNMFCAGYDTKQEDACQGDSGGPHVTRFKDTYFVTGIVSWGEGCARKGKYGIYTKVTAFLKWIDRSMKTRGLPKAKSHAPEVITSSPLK

[3] = Binding affinity to trypsin; design: species or system Homo sapiens
Method in brief: (§1)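 Human enzymes, each assayed against a low-molecular-weight synthetic substrate. Ki was calculated from IC50 assuming competitive inhibition, as Ki = IC50/(1 + [S]/Km), where [S] is the substrate concentration in the assay and Km the substrate's Michaelis constant. Values are averages of two independent determinations.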

Prothrombin = Prothrombin (Homo sapiens, UniProt P00734); test: Binding affinity to thrombin; method in brief: as §1
Plasma kallikrein = Plasma kallikrein (Homo sapiens, UniProt P03952); test: Binding affinity to plasma kallikrein; method in brief: as §1
[4] = molecular target: Urokinase-type plasminogen activator (Homo sapiens, UniProt P00749); test: Binding affinity to urokinase; method in brief: as §1
Plasminogen = Plasminogen (Homo sapiens, UniProt P00747); test: Binding affinity to plasmin; method in brief: as §1
[5] = molecular target: Tissue-type plasminogen activator (Homo sapiens, UniProt P00750); test: Binding affinity to tPA; method in brief: as §1
[6] = molecular target: Vitamin K-dependent protein C (Homo sapiens, UniProt P04070); test: Binding affinity to activated protein C; method in brief: as §1
Coagulation factor IX = Coagulation factor IX (Homo sapiens, UniProt P00740); test: Binding affinity to factor IXa; method in brief: as §1
Coagulation factor VII = molecular target: T2, Coagulation factor VII (Homo sapiens, UniProt P08709); test: Binding affinity to factor VIIa; method in brief: as §1
T2 sequence (P08709 whole entry): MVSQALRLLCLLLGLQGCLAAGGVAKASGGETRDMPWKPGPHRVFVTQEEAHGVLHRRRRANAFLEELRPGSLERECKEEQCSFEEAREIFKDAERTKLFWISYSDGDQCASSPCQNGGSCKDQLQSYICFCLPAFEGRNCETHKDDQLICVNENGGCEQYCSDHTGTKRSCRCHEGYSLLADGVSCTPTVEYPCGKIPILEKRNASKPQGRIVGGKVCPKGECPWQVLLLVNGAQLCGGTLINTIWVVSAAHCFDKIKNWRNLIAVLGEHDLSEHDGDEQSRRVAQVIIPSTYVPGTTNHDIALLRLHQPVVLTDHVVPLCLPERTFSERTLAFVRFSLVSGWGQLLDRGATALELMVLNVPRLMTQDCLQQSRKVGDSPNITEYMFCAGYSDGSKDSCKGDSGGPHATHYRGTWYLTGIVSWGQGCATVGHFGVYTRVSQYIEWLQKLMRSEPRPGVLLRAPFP

Chymotrypsinogen B = Chymotrypsinogen B (Homo sapiens, UniProt P17538); test: Binding affinity to chymotrypsin; method in brief: as §1
Sequence of Chymotrypsinogen B (P17538 34-164 limits assumed, other chains not shown): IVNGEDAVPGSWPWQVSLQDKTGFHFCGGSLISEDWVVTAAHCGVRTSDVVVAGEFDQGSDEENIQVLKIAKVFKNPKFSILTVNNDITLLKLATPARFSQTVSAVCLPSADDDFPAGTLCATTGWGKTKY
Sequence of Chymotrypsinogen B (P17538 167-263 limits assumed, other chains not shown): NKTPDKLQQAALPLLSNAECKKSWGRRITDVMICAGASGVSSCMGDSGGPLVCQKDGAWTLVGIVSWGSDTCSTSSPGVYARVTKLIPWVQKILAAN

Sequence of Tissue-type plasminogen activator (P00750 whole entry): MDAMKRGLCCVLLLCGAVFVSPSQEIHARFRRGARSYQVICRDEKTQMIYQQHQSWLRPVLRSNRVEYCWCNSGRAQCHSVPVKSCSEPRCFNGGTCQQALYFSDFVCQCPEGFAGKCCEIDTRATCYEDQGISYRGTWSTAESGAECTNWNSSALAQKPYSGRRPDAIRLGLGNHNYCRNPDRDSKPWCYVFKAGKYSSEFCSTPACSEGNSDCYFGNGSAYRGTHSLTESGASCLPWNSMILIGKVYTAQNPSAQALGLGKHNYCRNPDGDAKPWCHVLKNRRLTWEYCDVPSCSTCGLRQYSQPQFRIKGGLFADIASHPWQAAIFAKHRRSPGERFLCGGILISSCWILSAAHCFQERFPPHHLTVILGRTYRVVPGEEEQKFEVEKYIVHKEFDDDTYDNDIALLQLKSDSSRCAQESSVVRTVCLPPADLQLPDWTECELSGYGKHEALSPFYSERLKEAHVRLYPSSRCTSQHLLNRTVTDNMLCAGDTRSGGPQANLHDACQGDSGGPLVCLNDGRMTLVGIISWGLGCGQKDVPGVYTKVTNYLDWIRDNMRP
Sequence of Vitamin K-dependent protein C (P04070 43-197 limits assumed): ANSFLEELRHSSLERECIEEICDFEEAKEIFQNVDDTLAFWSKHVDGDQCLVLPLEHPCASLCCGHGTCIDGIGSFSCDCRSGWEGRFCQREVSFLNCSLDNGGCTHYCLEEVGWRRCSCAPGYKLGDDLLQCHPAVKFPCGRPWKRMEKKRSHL
Sequence of Vitamin K-dependent protein C (P04070 212-461 limits assumed): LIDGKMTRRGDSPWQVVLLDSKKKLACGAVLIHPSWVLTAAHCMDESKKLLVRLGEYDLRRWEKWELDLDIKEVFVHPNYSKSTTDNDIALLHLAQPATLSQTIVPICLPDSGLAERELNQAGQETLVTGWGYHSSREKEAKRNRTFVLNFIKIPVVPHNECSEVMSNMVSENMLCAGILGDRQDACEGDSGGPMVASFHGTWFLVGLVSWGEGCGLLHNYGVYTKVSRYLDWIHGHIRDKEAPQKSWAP
Sequence of Plasminogen (P00747 97-580 limits assumed): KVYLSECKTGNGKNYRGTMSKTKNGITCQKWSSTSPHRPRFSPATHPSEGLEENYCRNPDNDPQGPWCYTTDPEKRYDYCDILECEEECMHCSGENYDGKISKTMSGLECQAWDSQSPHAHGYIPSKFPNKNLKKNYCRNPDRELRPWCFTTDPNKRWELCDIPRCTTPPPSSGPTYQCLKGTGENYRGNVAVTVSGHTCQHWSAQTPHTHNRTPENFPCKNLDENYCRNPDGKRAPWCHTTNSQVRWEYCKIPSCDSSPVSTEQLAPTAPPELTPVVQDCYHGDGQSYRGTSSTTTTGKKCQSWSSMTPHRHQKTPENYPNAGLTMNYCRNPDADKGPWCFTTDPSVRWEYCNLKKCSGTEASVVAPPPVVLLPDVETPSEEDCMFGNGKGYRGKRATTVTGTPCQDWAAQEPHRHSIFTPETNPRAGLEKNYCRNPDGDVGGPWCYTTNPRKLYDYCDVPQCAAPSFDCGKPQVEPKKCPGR
Sequence of Plasminogen (P00747 581-810 limits assumed): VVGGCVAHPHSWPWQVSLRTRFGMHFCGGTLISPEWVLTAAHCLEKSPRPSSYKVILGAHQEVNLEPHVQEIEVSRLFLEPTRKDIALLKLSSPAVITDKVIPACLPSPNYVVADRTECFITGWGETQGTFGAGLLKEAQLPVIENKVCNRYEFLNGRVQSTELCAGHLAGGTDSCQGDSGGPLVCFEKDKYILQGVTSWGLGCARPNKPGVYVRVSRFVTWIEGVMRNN
Sequence of Plasma kallikrein (P03952 20-390 limits assumed): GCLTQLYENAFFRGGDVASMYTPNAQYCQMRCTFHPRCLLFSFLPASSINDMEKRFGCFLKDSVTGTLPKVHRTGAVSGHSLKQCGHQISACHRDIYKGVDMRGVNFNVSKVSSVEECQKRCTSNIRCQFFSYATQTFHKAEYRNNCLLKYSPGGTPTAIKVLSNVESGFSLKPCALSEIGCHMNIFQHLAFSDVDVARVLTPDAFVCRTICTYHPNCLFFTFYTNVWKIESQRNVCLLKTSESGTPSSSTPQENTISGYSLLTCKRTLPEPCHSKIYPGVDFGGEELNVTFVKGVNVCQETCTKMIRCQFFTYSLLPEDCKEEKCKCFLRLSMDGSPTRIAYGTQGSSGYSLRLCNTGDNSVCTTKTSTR
Sequence of Plasma kallikrein (P03952 391-638 limits assumed): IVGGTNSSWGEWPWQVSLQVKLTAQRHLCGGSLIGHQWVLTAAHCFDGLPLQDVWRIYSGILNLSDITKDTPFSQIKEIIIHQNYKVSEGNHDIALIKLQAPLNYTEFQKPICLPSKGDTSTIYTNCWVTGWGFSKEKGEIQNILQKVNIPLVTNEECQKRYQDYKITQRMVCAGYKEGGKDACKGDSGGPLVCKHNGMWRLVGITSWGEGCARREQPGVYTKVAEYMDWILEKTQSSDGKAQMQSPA
Sequence of Coagulation factor IX (P00740 47-191 limits assumed): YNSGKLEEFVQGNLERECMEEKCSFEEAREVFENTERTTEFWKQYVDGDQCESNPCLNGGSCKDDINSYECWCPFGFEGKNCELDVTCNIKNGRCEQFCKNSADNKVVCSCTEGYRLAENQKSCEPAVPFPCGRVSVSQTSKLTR
Sequence of Coagulation factor IX (P00740 227-461 limits assumed): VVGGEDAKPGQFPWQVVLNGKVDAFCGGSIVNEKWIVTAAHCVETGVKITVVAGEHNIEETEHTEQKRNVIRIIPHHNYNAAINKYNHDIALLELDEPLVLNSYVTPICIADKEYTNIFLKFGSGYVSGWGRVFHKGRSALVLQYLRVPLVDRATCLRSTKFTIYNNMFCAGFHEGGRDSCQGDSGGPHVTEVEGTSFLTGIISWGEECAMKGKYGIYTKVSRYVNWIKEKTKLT

For `Cc1cc2cc(N/C(N[C@H]3CCCCN(CC(=O)N4CCCC4)C3=O)=C(/C#N)C(=O)NC(N)=O)ccc2o1`, the IC50 (Coagulation factor X [1]) was 0.013 µM and the 2PT (Coagulation factor X [2]) was 7 µM.

Work on `Cc1cc2cc(NC(/C=C(\O)c3nccs3)=N/[C@H]3CCCCN(CC(=O)N4CCCC4)C3=O)ccc2o1` yielded an IC50 (Coagulation factor X [1]) of 0.01 µM and a 2PT (Coagulation factor X [2]) of 31 µM.

Work on `Cc1ccc(N/C(=C\[N+](=O)[O-])N[C@H]2CCCCN(CC(=O)N3CCCC3)C2=O)cc1` yielded an IC50 (Coagulation factor X [1]) greater than 34 µM.

With `COc1ccc(N/C(=C\[N+](=O)[O-])N[C@H]2CCCCN(CC(=O)N3CCCC3)C2=O)cc1C` the IC50 (Coagulation factor X [1]) was 3.4 µM.

Work on `Cc1cc2cc(NC(=N/[C@H]3CCCCN(CC(=O)N4CCCC4)C3=O)/C(C#N)=C(\O)c3ccc(Cl)cc3)ccc2o1` yielded an IC50 (Coagulation factor X [1]) of 0.013 µM and a 2PT (Coagulation factor X [2]) of 62 µM.

Work on `Cc1cc2cc(N/C(N[C@H]3CCCCN(CC(=O)N4CCCC4)C3=O)=C(/C#N)C(N)=O)ccc2o1` yielded an IC50 (Coagulation factor X [1]) of 0.017 µM and a 2PT (Coagulation factor X [2]) of 13 µM.

`Cc1cc2cc(N/C(N[C@H]3CCCCN(CC(=O)N4CCCC4)C3=O)=C(/C#N)S(=O)(=O)C(C)C)ccc2o1` showed an IC50 (Coagulation factor X [1]) of 0.647 µM.

In the case of `O=C(CN1CCCC[C@H](N/C(=C/[N+](=O)[O-])Nc2ccccc2)C1=O)N1CCCC1`, the IC50 (Coagulation factor X [1]) is reported as 16.5 µM.

`COc1cccc(N/C(=C\[N+](=O)[O-])N[C@H]2CCCCN(CC(=O)N3CCCC3)C2=O)c1` gave an IC50 (Coagulation factor X [1]) of 6.7 µM.

Work on `CCOP(=O)(OCC)/C(C#N)=C(\Nc1ccc2oc(C)cc2c1)N[C@H]1CCCCN(CC(=O)N2CCCC2)C1=O` yielded an IC50 (Coagulation factor X [1]) of 0.658 µM and a 2PT (Coagulation factor X [2]) greater than 60 µM.

For `Cc1cc2cc(NC(=N/[C@H]3CCCCN(CC(=O)N4CCCC4)C3=O)/C(C#N)=C(\O)OCCCCO)ccc2o1`, the IC50 (Coagulation factor X [1]) was 0.01 µM, the Ki (Coagulation factor X [1]) was 0.012 µM and the Ki [3] was greater than 5 µM. For the same molecule, the Ki (Prothrombin) was 6.3 µM, the Ki (Plasma kallikrein) was greater than 19.4 µM and the Ki [4] was greater than 14 µM. It also gave a Ki (Plasminogen) greater than 22 µM, a Ki [5] of 16 µM and a Ki [6] greater than 21.5 µM. It also gave a Ki (Coagulation factor IX) greater than 10 µM, a Ki (Coagulation factor VII) greater than 55 µM and a Ki (Chymotrypsinogen B) of 9.42 µM. The 2PT (Coagulation factor X [2]) was 10 µM.

With `Cc1cc2cc(NC(=N/[C@H]3CCCCN(CC(=O)N4CCCC4)C3=O)/C(C#N)=C(\O)OC(C)(C)C)ccc2o1` the IC50 (Coagulation factor X [1]) was 0.057 µM and the 2PT (Coagulation factor X [2]) was 60 µM.

Work on `COc1ccc(N/C(=C\[N+](=O)[O-])N[C@H]2CCCCN(CC(=O)N3CCCC3)C2=O)cc1` yielded an IC50 (Coagulation factor X [1]) of 3.1 µM.

Work on `COc1ccc(/C(O)=C(C#N)/C(=N\[C@H]2CCCCN(CC(=O)N3CCCC3)C2=O)Nc2ccc3oc(C)cc3c2)cc1` yielded an IC50 (Coagulation factor X [1]) of 0.013 µM and a 2PT (Coagulation factor X [2]) of 36 µM.

For `CN(C)c1cccc(N/C(=C\[N+](=O)[O-])N[C@H]2CCCCN(CC(=O)N3CCCC3)C2=O)c1`, the IC50 (Coagulation factor X [1]) was 2.1 µM.

`O=C(CN1CCCC[C@H](N/C(=C/[N+](=O)[O-])Nc2ccc3c(c2)CCO3)C1=O)N1CCCC1` gave an IC50 (Coagulation factor X [1]) of 1.5 µM.

In the case of `O=C(CN1CCCC[C@H](N/C(=C/[N+](=O)[O-])Nc2ccc3ccccc3c2)C1=O)N1CCCC1`, the IC50 (Coagulation factor X [1]) is reported as 1 µM.

Molecule `CCO/C(O)=C(C#N)/C(=N\[C@H]1CCCCN(CC(=O)N2CCCC2)C1=O)Nc1ccc2oc(C)cc2c1` has an IC50 (Coagulation factor X [1]) of 0.024 µM and a 2PT (Coagulation factor X [2]) of 31 µM.

`O=C(CN1CCCC[C@H](N/C(=C/[N+](=O)[O-])Nc2ccc3occc3c2)C1=O)N1CCCC1` gave an IC50 (Coagulation factor X [1]) of 0.539 µM.

In the case of `Cc1cc2cc(N/C(N[C@H]3CCCCN(CC(=O)N4CCCC4)C3=O)=C(/C#N)C(=O)N3CCC(C)CC3)ccc2o1`, the IC50 (Coagulation factor X [1]) is reported as 0.057 µM and the 2PT (Coagulation factor X [2]) is reported as 21 µM.

Work on `Cc1cc2cc(N/C(=C\[N+](=O)[O-])N[C@H]3CCCCN(CC(=O)N4CCCC4)C3=O)ccc2o1` yielded an IC50 (Coagulation factor X [1]) of 0.051 µM.

For `CN(C)c1ccc(N/C(=C\[N+](=O)[O-])N[C@H]2CCCCN(CC(=O)N3CCCC3)C2=O)cc1`, the IC50 (Coagulation factor X [1]) was greater than 34 µM.

Work on `Cc1cc2cc(N/C(N[C@H]3CCCCN(CC(=O)N4CCCC4)C3=O)=C(/C#N)S(C)(=O)=O)ccc2o1` yielded an IC50 (Coagulation factor X [1]) of 0.046 µM and a 2PT (Coagulation factor X [2]) of 24 µM.
